Source: ChEMBL document CHEMBL1153433, “Design and synthesis of 2-amino-4-methylpyridine analogues as inhibitors for inducible nitric oxide synthase and in vivo evaluation of [18F]6-(2-fluoropropyl)-4-methyl-pyridin-2-amine as a potential PET tracer for inducible nitric oxide synthase” (J Med Chem, 2009)

Experiments:
[1] = Metabolic stability in Sprague-Dawley rat whole blood at 400 uCi after 1 hr; format: ADME, tissue-based; details: read-out: Stability
Summary of the method: (§1)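 Heparinized whole blood (5 mL) from a mature male Sprague-Dawley rat incubated with ~400 μCi [18F]tracer at 37 °C for 5 min to 2 h. Aliquots lysed with 3 volumes of ethanol and centrifuged; supernatant and pellet gamma-counted. Supernatant species analysed by silica TLC (ethyl acetate), identified by co-elution with non-radioactive standard.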

[2] = Metabolic stability in Sprague-Dawley rat whole blood at 400 uCi after 2 hrs; format: ADME, tissue-based; details: read-out: Stability; summary of the method: as §1
[3] = Metabolic stability in Sprague-Dawley rat plasma assessed as parent compound remaining at 400 uCi, iv after 5 mins by HPLC; format: ADME, organism-based; details: read-out: Stability
Summary of the method: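 Anesthetized male Sprague-Dawley rat given 400 μCi [18F]tracer in 10% ethanol/saline i.v. via tail vein. Blood drawn by cardiac puncture at 5 and 30 min. Plasma separated by centrifugation, treated with 3 equivalents of acetonitrile and centrifuged; supernatant filtered and analysed by HPLC. Samples kept on ice.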

Blood [4] = assay: Biodistribution in LPS treated C57BL/6N mouse blood at 50 uCi/110 uL, iv administered 6 hrs […] LPS challenge measured after 1 hr post drug dose; format: ADME, organism-based; details: in vivo
Summary of the method: (§2)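 Male C57BL/6N mice aged 6-8 weeks received E. coli O127:B8 LPS in PBS, 10 mg/kg i.v., 6 h before tracer. Tracer ~50 μCi in 10% ethanol/saline, i.v. tail vein. Sacrifice was at 5 min, 30 min, 1 h or 2 h post-injection. Organs were weighed and gamma-counted with injectate standards. Data are %ID/g, mean ± SD, n = 4.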

Blood [5] = assay: Biodistribution in C57BL/6N mouse blood at 50 uCi/110 uL, iv after 1 hr; format: ADME, organism-based; details: in vivo
Summary of the method: (§3)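 Untreated (control) male C57BL/6N mice aged 6-8 weeks. HPLC-purified tracer, ~50 μCi in 10% ethanol/saline, given i.v. via the tail vein. Mice were sacrificed at 5 min, 30 min, 1 h and 2 h post-injection. Tissues were removed, weighed and gamma-counted against diluted injectate standards. Data are %ID/g, mean ± SD, n = 4.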

Lung = assay: Biodistribution in LPS treated C57BL/6N mouse lung at 50 uCi/110 uL, iv administered 6 hrs […] LPS challenge measured after 1 hr post drug dose; format: ADME, organism-based; details: in vivo
Summary of the method: (§4)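 Male C57BL/6N mice, 6-8 weeks; LPS (E. coli O127:B8) in PBS, 10 mg/kg i.v., given 6 h before tracer. HPLC-purified [18F]tracer ~50 μCi in 10% ethanol/saline i.v. via tail vein. Killed at 5 min, 30 min, 1 h or 2 h; tissues weighed and gamma-counted against diluted injectate standards. Reported as %ID/g, mean ± SD, n = 4.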

Liver [6] = assay: Biodistribution in LPS treated C57BL/6N mouse liver at 50 uCi/110 uL, iv administered 6 hrs […] LPS challenge measured after 5 mins post drug dose; format: ADME, organism-based; details: in vivo; summary of the method: as §4
Liver [7] = assay: Biodistribution in LPS treated C57BL/6N mouse liver at 50 uCi/110 uL, iv administered 6 hrs […] LPS challenge measured after 30 mins post drug dose; format: ADME, organism-based; details: in vivo, 0.5 h; summary of the method: as §4
Liver [8] = assay: Biodistribution in C57BL/6N mouse liver at 50 uCi/110 uL, iv after 30 mins; format: ADME, organism-based; details: in vivo, 0.5 h; summary of the method: as §3
Bone [9] = assay: Biodistribution in LPS treated C57BL/6N mouse bone at 50 uCi/110 uL, iv administered 6 hrs […] LPS challenge measured after 2 hrs post drug dose; format: ADME, organism-based, Bone element; details: in vivo; summary of the method: as §2
Liver [10] = assay: Biodistribution in LPS treated C57BL/6N mouse liver at 50 uCi/110 uL, iv administered 6 hrs […] LPS challenge measured after 1 hr post drug dose; format: ADME, organism-based; details: in vivo; summary of the method: as §4
Kidney = assay: Biodistribution in C57BL/6N mouse kidney at 50 uCi/110 uL, iv after 2 hrs; format: ADME, organism-based; details: in vivo; summary of the method: as §3
Muscle tissue [11] = assay: Biodistribution in LPS treated C57BL/6N mouse muscle at 50 uCi/110 uL, iv administered 6 hrs […] LPS challenge measured after 5 mins post drug dose; format: ADME, organism-based; details: in vivo; summary of the method: as §4
Muscle tissue [12] = assay: Biodistribution in C57BL/6N mouse muscle at 50 uCi/110 uL, iv after 5 mins; format: ADME, organism-based; details: in vivo; summary of the method: as §3
Blood [13] = assay: Biodistribution in C57BL/6N mouse blood at 50 uCi/110 uL, iv after 5 mins; format: ADME, organism-based; details: in vivo; summary of the method: as §3
Blood [14] = assay: Biodistribution in LPS treated C57BL/6N mouse blood at 50 uCi/110 uL, iv administered 6 hrs […] LPS challenge measured after 30 mins post drug dose; format: ADME, organism-based; details: in vivo, 0.5 h; summary of the method: as §2
Mus musculus = assay: Biodistribution in LPS treated C57BL/6N mouse at 5 uCi, iv co-administered with nonselective NOS inhibitor 2-amino-4-methylpyridine measured after 1 hr; format: ADME, organism-based; details: in vivo
Blood [15] = assay: Biodistribution in LPS treated C57BL/6N mouse blood at 50 uCi/110 uL, iv administered 6 hrs […] LPS challenge measured after 5 mins post drug dose; format: ADME, organism-based; details: in vivo; summary of the method: as §2
Muscle tissue [16] = assay: Biodistribution in LPS treated C57BL/6N mouse muscle at 50 uCi/110 uL, iv administered 6 hrs […] LPS challenge measured after 30 mins post drug dose; format: ADME, organism-based; details: in vivo, 0.5 h; summary of the method: as §4
Muscle tissue [17] = assay: Biodistribution in C57BL/6N mouse muscle at 50 uCi/110 uL, iv after 30 mins; format: ADME, organism-based; details: in vivo, 0.5 h; summary of the method: as §3
Muscle tissue [18] = assay: Biodistribution in LPS treated C57BL/6N mouse muscle at 50 uCi/110 uL, iv administered 6 hrs […] LPS challenge measured after 2 hrs post drug dose; format: ADME, organism-based; details: in vivo; summary of the method: as §4
Muscle tissue [19] = assay: Biodistribution in C57BL/6N mouse muscle at 50 uCi/110 uL, iv after 2 hrs; format: ADME, organism-based; details: in vivo; summary of the method: as §3
Heart [20] = assay: Biodistribution in C57BL/6N mouse heart at 50 uCi/110 uL, iv after 5 mins; format: ADME, organism-based; details: in vivo; summary of the method: as §3
Heart [21] = assay: Biodistribution in LPS treated C57BL/6N mouse heart at 50 uCi/110 uL, iv administered 6 hrs […] LPS challenge measured after 30 mins post drug dose; format: ADME, organism-based; details: in vivo, 0.5 h; summary of the method: as §2
Heart [22] = assay: Biodistribution in C57BL/6N mouse heart at 50 uCi/110 uL, iv after 30 mins; format: ADME, organism-based; details: in vivo, 0.5 h; summary of the method: as §3
Heart [23] = assay: Biodistribution in C57BL/6N mouse heart at 50 uCi/110 uL, iv after 1 hr; format: ADME, organism-based; details: in vivo; summary of the method: as §3
Heart [24] = assay: Biodistribution in C57BL/6N mouse heart at 50 uCi/110 uL, iv after 2 hrs; format: ADME, organism-based; details: in vivo; summary of the method: as §3
Brain [25] = assay: Biodistribution in C57BL/6N mouse brain at 50 uCi/110 uL, iv after 5 mins; format: ADME, organism-based; details: in vivo; summary of the method: as §3
Brain [26] = assay: Biodistribution in LPS treated C57BL/6N mouse brain at 50 uCi/110 uL, iv administered 6 hrs […] LPS challenge measured after 1 hr post drug dose; format: ADME, organism-based; details: in vivo; summary of the method: as §2
Brain [27] = assay: Biodistribution in C57BL/6N mouse brain at 50 uCi/110 uL, iv after 1 hr; format: ADME, organism-based; details: in vivo; summary of the method: as §3
Bone [28] = assay: Biodistribution in C57BL/6N mouse bone at 50 uCi/110 uL, iv after 5 mins; format: ADME, organism-based, Bone element; details: in vivo; summary of the method: as §3
Bone [29] = assay: Biodistribution in LPS treated C57BL/6N mouse bone at 50 uCi/110 uL, iv administered 6 hrs […] LPS challenge measured after 30 mins post drug dose; format: ADME, organism-based, Bone element; details: in vivo, 0.5 h; summary of the method: as §2
Bone [30] = assay: Biodistribution in C57BL/6N mouse bone at 50 uCi/110 uL, iv after 1 hr; format: ADME, organism-based, Bone element; details: in vivo; summary of the method: as §3

remaining at 1 h, 400 uCi [1]: 80%
remaining at 2 h, 400 uCi [2]: 75%
remaining at 5 min [3]: 40.3%
Drug uptake (Blood [4]): 0.86 % ID/g
Drug uptake (Blood [5]): 0.31 % ID/g
Drug uptake (Lung): 0.73 % ID/g
Drug uptake (Liver [6]): 24.6 % ID/g
Drug uptake (Liver [7]): 7.06 % ID/g
Drug uptake (Liver [8]): 10.7 % ID/g
Drug uptake (Bone [9]): 3.77 % ID/g
Drug uptake (Liver [10]): 2.63 % ID/g
Drug uptake (Kidney): 0.8 % ID/g
Drug uptake (Muscle tissue [11]): 1.64 % ID/g
Drug uptake (Muscle tissue [12]): 1.25 % ID/g
Drug uptake (Blood [13]): 2.37 % ID/g
Drug uptake (Blood [14]): 2.09 % ID/g
Activity (Mus musculus): Not Active
Drug uptake (Blood [15]): 3.69 % ID/g
Drug uptake (Muscle tissue [16]): 1.06 % ID/g
Drug uptake (Muscle tissue [17]): 0.71 % ID/g
Drug uptake (Muscle tissue [18]): 0.23 % ID/g
Drug uptake (Muscle tissue [19]): 0.34 % ID/g
Drug uptake (Heart [20]): 1.5 % ID/g
Drug uptake (Heart [21]): 1.02 % ID/g
Drug uptake (Heart [22]): 0.6 % ID/g
Drug uptake (Heart [23]): 0.19 % ID/g
Drug uptake (Heart [24]): 0.08 % ID/g
Drug uptake (Brain [25]): 1.6 % ID/g
Drug uptake (Brain [26]): 0.19 % ID/g
Drug uptake (Brain [27]): 0.11 % ID/g
Drug uptake (Bone [28]): 1.52 % ID/g
Drug uptake (Bone [29]): 3.7 % ID/g
Drug uptake (Bone [30]): 2.57 % ID/g
SMILES: Cc1cc(N)nc(CC(C)[18F])c1 (stereo not drawn)
